The results in this text go back to ChEMBL document CHEMBL2086261, “A focused sulfated glycoconjugate Ugi library for probing heparan sulfate-binding angiogenic growth factors” (Bioorg Med Chem Lett, 2012).

The target of test [1] is Fibroblast growth factor 2 (Homo sapiens, UniProt P09038). Put plainly: Binding affinity to FGF2 by surface plasmon resonance-based solution affinity assay. In a few lines:
(§1)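 Dissociation constants (Kd) for ligand binding to FGF-1, FGF-2 and VEGF were determined by an SPR solution affinity assay. Some entries come from a single measurement only.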

For test [2], the target named is T1, Vascular endothelial growth factor A, long form (Homo sapiens, UniProt P15692).
T1 sequence (P15692 whole entry): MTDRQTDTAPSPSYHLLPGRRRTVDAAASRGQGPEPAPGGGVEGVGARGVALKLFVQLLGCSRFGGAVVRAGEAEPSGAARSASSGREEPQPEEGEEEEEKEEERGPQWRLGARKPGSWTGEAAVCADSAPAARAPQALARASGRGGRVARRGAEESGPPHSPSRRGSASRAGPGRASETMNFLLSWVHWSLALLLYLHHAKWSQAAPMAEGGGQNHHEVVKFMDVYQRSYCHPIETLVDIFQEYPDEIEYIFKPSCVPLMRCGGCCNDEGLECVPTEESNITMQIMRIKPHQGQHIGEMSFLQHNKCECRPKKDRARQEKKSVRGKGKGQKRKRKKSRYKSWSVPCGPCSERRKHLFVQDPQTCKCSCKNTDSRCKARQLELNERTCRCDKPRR
The test can be described thus: Binding affinity to VEGF by surface plasmon resonance-based solution affinity assay. In short, it runs like this: as §1

The target of test [3] is Fibroblast growth factor 1 (Homo sapiens, UniProt P05230). Put plainly: Binding affinity to FGF1 by surface plasmon resonance-based solution affinity assay. In short, it runs like this: as §1
Sequence of Fibroblast growth factor 1 (P05230 whole entry): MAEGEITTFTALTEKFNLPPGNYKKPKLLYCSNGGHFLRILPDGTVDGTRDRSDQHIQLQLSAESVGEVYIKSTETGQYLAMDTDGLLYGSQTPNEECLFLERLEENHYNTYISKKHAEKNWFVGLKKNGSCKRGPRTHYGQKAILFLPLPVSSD

Sequence of Fibroblast growth factor 2 (P09038 143-288 limits assumed): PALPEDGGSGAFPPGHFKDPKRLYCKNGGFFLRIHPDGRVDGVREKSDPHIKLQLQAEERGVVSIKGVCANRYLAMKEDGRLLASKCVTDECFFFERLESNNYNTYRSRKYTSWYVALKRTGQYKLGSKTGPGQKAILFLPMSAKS

Take `CCN(CC(=O)NCCO[C@H]1O[C@H](COS(=O)(=O)O)[C@@H](OS(=O)(=O)O)[C@H](OS(=O)(=O)O)[C@@H]1OS(=O)(=O)O)C(=O)CCC(=O)O`: the Kd in test [1] came out at 122 µM; in test [2], 40 µM; in test [3] it was 43 µM.

With `CO[C@H]1O[C@H](CNC(=O)CN(C(C)=O)C2CCCCC2)[C@@H](OS(=O)(=O)O)[C@H](OS(=O)(=O)O)[C@@H]1OS(=O)(=O)O`, the results for the Kd in test [1], in test [2] and in test [3] were 413 µM, 1700 µM and 310 µM, respectively.

In the case of `CCCCC1CCC(N(CC(=O)NC[C@H]2O[C@H](OC)[C@@H](OS(=O)(=O)O)[C@@H](OS(=O)(=O)O)[C@@H]2OS(=O)(=O)O)C(C)=O)CC1` (stereo not given in full), the Kd came out at 540 µM in test [1], 1000 µM in test [2] and 243 µM in test [3].

For the compound `CC(=O)N(CC(=O)NCCO[C@H]1O[C@H](COS(=O)(=O)O)[C@@H](OS(=O)(=O)O)[C@H](OS(=O)(=O)O)[C@@H]1OS(=O)(=O)O)Cc1ccccc1`, the Kd in test [1] was found to be 287 µM; in test [2], 76.6 µM; in test [3], 25 µM.

Consider `CCN(CC(=O)NC[C@H]1O[C@H](OC)[C@@H](OS(=O)(=O)O)[C@@H](OS(=O)(=O)O)[C@@H]1OS(=O)(=O)O)C(=O)CCc1ccccc1`, for which binding in test [2] was put at a Kd of 596 µM.

As for `CCN(CC(=O)NC[C@H]1O[C@H](OC)[C@@H](OS(=O)(=O)O)[C@@H](OS(=O)(=O)O)[C@@H]1OS(=O)(=O)O)C(=O)CCCCC(=O)O`, the Kd in test [1] was determined as 480 µM; in test [2], 104 µM; in test [3], 160 µM.

In the case of `CO[C@H]1O[C@H](CNC(=O)CN(CCOS(=O)(=O)O)C(C)=O)[C@@H](OS(=O)(=O)O)[C@H](OS(=O)(=O)O)[C@@H]1OS(=O)(=O)O`, the Kd is 240 µM in test [1], 280 µM in test [2] and 95 µM in test [3].

`CO[C@H]1O[C@H](CNC(=O)CN(C(C)=O)C2CCCCCC2)[C@@H](OS(=O)(=O)O)[C@H](OS(=O)(=O)O)[C@@H]1OS(=O)(=O)O`: the dissociation constant Kd in test [1] was determined as 410 µM; in test [2], 3000 µM; in test [3], 370 µM.

In the case of `CCN(CC(=O)NC[C@H]1O[C@H](OC)[C@@H](OS(=O)(=O)O)[C@@H](OS(=O)(=O)O)[C@@H]1OS(=O)(=O)O)C(=O)c1ccccc1`, the Kd in test [1] was 480 µM; in test [2], 1100 µM; in test [3], 366 µM.

`CCN(CC(=O)NC[C@H]1O[C@H](OC)[C@@H](OS(=O)(=O)O)[C@@H](OS(=O)(=O)O)[C@@H]1OS(=O)(=O)O)C(=O)CCCCCCCCCOS(=O)(=O)O`: the Kd came out at 240 µM in test [1], 545 µM in test [2] and 111 µM in test [3].

For `O=C(CNC(=O)Cc1cccc(Cl)c1)NCCO[C@H]1O[C@H](COS(=O)(=O)O)[C@@H](OS(=O)(=O)O)[C@H](OS(=O)(=O)O)[C@@H]1OS(=O)(=O)O`, the values for the Kd in test [1], in test [2] and in test [3] were 837 µM, 91 µM and 170 µM, respectively.

Consider `CCN(CC(=O)NC[C@H]1O[C@H](OC)[C@@H](OS(=O)(=O)O)[C@@H](OS(=O)(=O)O)[C@@H]1OS(=O)(=O)O)C(=O)COS(=O)(=O)O`, for which the figures for the equilibrium dissociation constant (Kd) in test [2] and in test [3] were 512 µM and 174 µM, respectively.

Take `CO[C@H]1O[C@H](CNC(=O)CN(C(C)=O)c2ccccc2)[C@@H](OS(=O)(=O)O)[C@H](OS(=O)(=O)O)[C@@H]1OS(=O)(=O)O`: the Kd was 480 µM in test [1], 76 µM in test [2] and 196 µM in test [3].

In the case of `CO[C@H]1O[C@H](CNC(=O)CN(Cc2ccccc2)C(C)=O)[C@@H](OS(=O)(=O)O)[C@H](OS(=O)(=O)O)[C@@H]1OS(=O)(=O)O`, the dissociation constant (Kd) was found to be 192 µM in test [1], 77 µM in test [2] and 140 µM in test [3].

With `CCN(CC(=O)NC[C@H]1O[C@H](OC)[C@@H](OS(=O)(=O)O)[C@@H](OS(=O)(=O)O)[C@@H]1OS(=O)(=O)O)C(=O)CCCc1ccccc1`, the Kd in test [1] was found to be 400 µM; in test [2], 81 µM; in test [3], 500 µM.

Turning to `CO[C@H]1O[C@H](CNC(=O)CNC(=O)Cc2cccc(Cl)c2)[C@@H](OS(=O)(=O)O)[C@H](OS(=O)(=O)O)[C@@H]1OS(=O)(=O)O`, the Kd in test [1] is 430 µM; in test [2] it was 45.3 µM; in test [3] it was 37 µM.

On to `CC(=O)N(CC(=O)NCCO[C@H]1O[C@H](COS(=O)(=O)O)[C@@H](OS(=O)(=O)O)[C@H](OS(=O)(=O)O)[C@@H]1OS(=O)(=O)O)c1ccccc1`, for which the figures for the Kd in test [1], in test [2] and in test [3] were 240 µM, 402 µM and 97 µM, respectively.

Turning to `CCN(CC(=O)NC[C@H]1O[C@H](OC)[C@@H](OS(=O)(=O)O)[C@@H](OS(=O)(=O)O)[C@@H]1OS(=O)(=O)O)C(=O)CCC(=O)O`, the Kd in test [1] was determined as 291 µM; in test [2], 207 µM; in test [3], 338 µM.

`CO[C@H]1O[C@H](CNC(=O)CN(C(C)=O)C2CCCCCCCCCCC2)[C@@H](OS(=O)(=O)O)[C@H](OS(=O)(=O)O)[C@@H]1OS(=O)(=O)O`: the Kd in test [1] came out at 480 µM; in test [2], 1200 µM; in test [3], 265 µM.

For `CO[C@H]1O[C@H](CNC(=O)CN(CCc2ccccc2)C(C)=O)[C@@H](OS(=O)(=O)O)[C@H](OS(=O)(=O)O)[C@@H]1OS(=O)(=O)O`, the Kd was determined as 680 µM in test [1], 109 µM in test [2] and 224 µM in test [3].

For `CCN(CC(=O)NCCO[C@H]1O[C@H](COS(=O)(=O)O)[C@@H](OS(=O)(=O)O)[C@H](OS(=O)(=O)O)[C@@H]1OS(=O)(=O)O)C(=O)CCCCC(=O)O`, the Kd came to 188 µM in test [1], 81 µM in test [2] and 44 µM in test [3].

`CO[C@H]1O[C@H](CN=[N+]=[N-])[C@@H](OS(=O)(=O)O)[C@H](OS(=O)(=O)O)[C@@H]1OS(=O)(=O)O`: the Kd in test [1] was determined as 210 µM; in test [2] it was 630 µM; in test [3] it was 343 µM.

Compound `CO[C@H]1O[C@H](COS(=O)(=O)O)[C@@H](OS(=O)(=O)O)[C@H](OS(=O)(=O)O)[C@@H]1OS(=O)(=O)O` displayed a Kd in test [2] of 198 µM.

With `CCN(CC(=O)NCCO[C@H]1O[C@H](COS(=O)(=O)O)[C@@H](OS(=O)(=O)O)[C@H](OS(=O)(=O)O)[C@@H]1OS(=O)(=O)O)C(=O)CCCCCCCCCOS(=O)(=O)O`, the results for the Kd in test [1], in test [2] and in test [3] were 157 µM, 50 µM and 20 µM, respectively.

`CC(=O)N(CCc1ccccc1)CC(=O)NCCO[C@H]1O[C@H](COS(=O)(=O)O)[C@@H](OS(=O)(=O)O)[C@H](OS(=O)(=O)O)[C@@H]1OS(=O)(=O)O`: the Kd is 113 µM in test [1], 29 µM in test [2] and 11.8 µM in test [3].
